Source: ChEMBL document CHEMBL3792366, “Role of disulfide linkage in action of bis(dialkylaminethiocarbonyl)disulfides as potent double-Edged microbicidal spermicide: Design, synthesis and biology” (Eur J Med Chem, 2016)
pIC50: −log10 of the molar value. Converted amounts (≈) assume the structure as drawn. The source made the active and inactive calls. The calls are words filed in the database; no cut-off is given here.

What was measured:
[1] = Spermicidal activity in human sperms assessed as motility measured within 30 secs by phase contrast microscopy; assay type: functional, Sperm
Outline: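 Liquefied human semen (0.05 mL) was added to 0.25 mL test solution and vortexed 10 s at low speed. Motile sperm were scored visually under phase contrast in five fields within 30 s; assays in triplicate; MEC = minimum effective concentration.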

Candida albicans = assay: Antifungal activity against Candida albicans after 48 hrs by broth microdilution method; assay type: functional
Outline: (§1)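 NCCLS broth microdilution in RPMI 1640 buffered with MOPS; starting inoculum 1–5 × 10^3 CFU/mL; plates incubated at 35 °C; MIC read after 48 h.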

Cryptococcus neoformans = assay: Antifungal activity against Cryptococcus neoformans after 48 hrs by broth microdilution method; assay type: functional; outline: as §1
Sporothrix schenckii = assay: Antifungal activity against Sporothrix schenckii after 48 hrs by broth microdilution method; assay type: functional; outline: as §1
[2] = system: Trichophyton mentagrophytes; assay: Antifungal activity against Trichophyton mentagrophytes after 48 hrs by broth microdilution method; assay type: functional; outline: as §1
Candida parapsilosis = assay: Antifungal activity against Candida parapsilosis ATCC 22019 after 48 hrs by broth microdilution method; assay type: functional; details: Lodderomyces parapsilosis, ATCC 22019, 48 h; outline: as §1
Trichomonas vaginalis [3] = assay: Antitrichomonas activity against trophozoite stage of Trichomonas vaginalis clinical isolate assessed as cell viability under anaerobic condition after 48 hrs by trypan blue exclusion assay; assay type: functional
Outline: (§2)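 Log-phase T. vaginalis grown in TYM with 10% FCS, vitamin mix and penicillin/streptomycin at 37 °C. Compounds were made as 100 µg/mL DMSO stocks and serially diluted in TYM down to 0.1 µg/mL; DMSO/TYM served as vehicle. Parasites were incubated anaerobically at 37 °C, and viability was checked by trypan blue exclusion from 3 to 48 h. MIC = lowest concentration killing all cells by 48 h; each test was repeated three times.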

Trichomonas vaginalis [4] = assay: Antitrichomonas activity against metronidazole-resistant trophozoite stage of Trichomonas vaginalis ATCC 50143 assessed as cell viability under anaerobic condition after 48 hrs by trypan blue exclusion assay; assay type: functional; details: ATCC 50143, 48 h; outline: as §2
[5] = Toxicity in Lactobacillus jensenii ATCC 25258 after 72 hrs
HeLa = assay: Cytotoxicity against human HeLa cells after 5 hrs by lactate dehydrogenase release assay; assay type: cell-based
Outline: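 HeLa cells were seeded at 2×10^4/well in triplicate and grown 24 h at 37 °C in 5% CO2. The DMEM was then replaced with medium holding serially diluted compound, and plates were incubated 5 h. LDH release in the supernatant was measured colorimetrically at 490 nm, and IC50 was derived from it.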

[6] = Selectivity index, ratio of IC50 for Lactobacillus jensenii ATCC 25258 to MIC for trophozoite stage of Trichomonas vaginalis clinical isolate
[7] = Selectivity index, ratio of IC50 for Lactobacillus jensenii ATCC 25258 to MIC for metronidazole resistant trophozoite stage of Trichomonas vaginalis ATCC 50143
Trichomonas vaginalis [8] = assay: Potency index, ratio of metronidazole MIC to compound MIC for metronidazole-resistant trophozoite stage of Trichomonas vaginalis ATCC 50143; assay type: functional
Oryctolagus cuniculus [9] = assay: In vivo spermicidal activity in Belgian rabbit assessed as decrease in pregnancy rate at 10 mg via intravaginal instillation measured 30 to 34 days post gestation period; assay type: functional
Outline: (§3)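 Young adult female Belgian rabbits. Compound was blended into K-Y Jelly, with plain jelly for controls. Two mL of jelly was instilled 10–12 cm deep into the vagina by catheter, with the animal supine.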

Oryctolagus cuniculus [10] = assay: In vivo spermicidal activity in Belgian rabbit assessed as decrease in pregnancy rate at 15 mg via intravaginal instillation measured 30 to 34 days post gestation period; assay type: functional; outline: as §3
Oryctolagus cuniculus [11] = assay: In vivo spermicidal activity in Belgian rabbit assessed as decrease in pregnancy rate at 20 mg via intravaginal instillation measured 30 to 34 days post gestation period; assay type: functional; outline: as §3
Oryctolagus cuniculus [12] = assay: In vivo spermicidal activity in Belgian rabbit assessed as decrease in litter size at 10 mg via intravaginal instillation measured 30 to 34 days post gestation period; assay type: functional; parameters: scale not given: the % may be the effect or the level left; outline: as §3
Oryctolagus cuniculus [13] = assay: In vivo spermicidal activity in Belgian rabbit assessed as decrease in litter size at 15 mg via intravaginal instillation measured 30 to 34 days post gestation period; assay type: functional; parameters: scale not given: the % may be the effect or the level left; outline: as §3
Oryctolagus cuniculus [14] = assay: In vivo spermicidal activity in Belgian rabbit assessed as decrease in litter size at 20 mg via intravaginal instillation measured 30 to 34 days post gestation period; assay type: functional; parameters: scale not given: the % may be the effect or the level left; outline: as §3
Sperm = assay: Spermicidal activity in human sperm assessed as decrease in free thiol levels in sperm membrane at MEC after 15 mins by mBBr dye based fluorescence microscopy; assay type: functional, cell membranes
Outline: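 Semen (0.5 mL) was incubated with 2.5 mL of compound at MEC, or saline, for 15 min at room temperature. Sperm were pelleted at 700×g, washed in PBS and labelled with 0.5 mM (final) mBBr for 15 min in the dark. After washing, cells were imaged by epifluorescence (UV1A filter) at equal exposure times.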

Oryctolagus cuniculus [15] = assay: In vivo spermicidal activity in Belgian rabbit assessed as decrease in pregnancy rate administered via intravaginal instillation measured 30 to 34 days post gestation period; assay type: functional, organism-based; outline: as §3
Oryctolagus cuniculus [16] = assay: In vivo spermicidal activity in Belgian rabbit assessed as decrease in pregnancy rate at 25 mg via intravaginal instillation measured 30 to 34 days post gestation period; assay type: functional; outline: as §3
Oryctolagus cuniculus [17] = assay: In vivo spermicidal activity in Belgian rabbit assessed as decrease in pregnancy rate at 50 mg via intravaginal instillation measured 30 to 34 days post gestation period; assay type: functional; outline: as §3
Oryctolagus cuniculus [18] = assay: In vivo spermicidal activity in Belgian rabbit assessed as decrease in litter size at 25 mg via intravaginal instillation measured 30 to 34 days post gestation period; assay type: functional; parameters: scale not given: the % may be the effect or the level left; outline: as §3
Oryctolagus cuniculus [19] = assay: In vivo spermicidal activity in Belgian rabbit assessed as decrease in litter size at 50 mg via intravaginal instillation measured 30 to 34 days post gestation period; assay type: functional; parameters: scale not given: the % may be the effect or the level left; outline: as §3
Trichomonas vaginalis [20] = assay: Antitrichomonas activity against metronidazole-susceptible Trichomonas vaginalis in sc dosed mouse assessed as pustule formation at 5 ug administered daily measured after 5 days (reference value: 109 mm'2); assay type: functional
Trichomonas vaginalis [21] = assay: Antitrichomonas activity against metronidazole-susceptible Trichomonas vaginalis in sc dosed mouse assessed as pustule formation at 5 ug administered daily measured after 7 days (reference value: 190 mm'2); assay type: functional
Trichomonas vaginalis [22] = assay: Antitrichomonas activity against metronidazole-susceptible Trichomonas vaginalis in sc dosed mouse assessed as spleen weight at 5 ug administered daily measured after 7 days (reference value: 0.59 g); assay type: functional
Trichomonas vaginalis [23] = assay: Antitrichomonas activity against Trichomonas vaginalis assessed as reduction in free thiol levels in parasite membrane at MIC after 24 hrs by fluorescence microscopy; assay type: functional, organism-based

## CCCCN1CCN(C(=S)SSC(=S)N2CCN(CCCC)CC2)CC1
[1]
  MEC: 0.001%
Candida albicans
  MIC: 57.4 µM (≈ 25 µg/mL)
Cryptococcus neoformans
  MIC: 114 µM (≈ 49.6 µg/mL)
Sporothrix schenckii
  MIC: 114 µM (≈ 49.6 µg/mL)
[2]
  MIC: 114 µM (≈ 49.6 µg/mL)
Candida parapsilosis
  MIC: 57.4 µM (≈ 25 µg/mL)
Trichomonas vaginalis [3]
  MIC: 14.3 µM (≈ 6.22 µg/mL)
Trichomonas vaginalis [4]
  MIC: 28.7 µM (≈ 12.5 µg/mL)
[5]
  pIC50: 3.08
HeLa
  pIC50: 3.44
[6]
  Selectivity Index: 25
[7]
  Selectivity Index: 12
Trichomonas vaginalis [8]
  Ratio: 4
Oryctolagus cuniculus [9]
  Efficacy: 37.5%
Oryctolagus cuniculus [10]
  Efficacy: 62.5%
Oryctolagus cuniculus [11]
  Efficacy: 50%
Oryctolagus cuniculus [12]
  Activity: 67%
Oryctolagus cuniculus [13]
  Activity: 74%
Oryctolagus cuniculus [14]
  Activity: 76%
Sperm
  Activity: Active
Oryctolagus cuniculus [15]
  Activity: Dose-dependent effect

## N#CCCCN1CCN(C(=S)SSC(=S)N2CCN(CCCC#N)CC2)CC1
[1]
  MEC: 0.001%
Candida albicans
  MIC: > 109 µM
Cryptococcus neoformans
  MIC: > 109 µM
Sporothrix schenckii
  MIC: 109 µM (≈ 49.8 µg/mL)
[2]
  MIC: 109 µM (≈ 49.8 µg/mL)
Candida parapsilosis
  MIC: > 109 µM
Trichomonas vaginalis [3]
  MIC: 6.8 µM (≈ 3.11 µg/mL)
Trichomonas vaginalis [4]
  MIC: 6.8 µM (≈ 3.11 µg/mL)
[5]
  pIC50: 2.21
HeLa
  pIC50: 2.60
[6]
  Selectivity Index: 368
[7]
  Selectivity Index: 368
Trichomonas vaginalis [8]
  Ratio: 16
Oryctolagus cuniculus [9]
  Efficacy: 85.7%
Oryctolagus cuniculus [16]
  Efficacy: 100%
Oryctolagus cuniculus [17]
  Efficacy: 100%
Oryctolagus cuniculus [12]
  Activity: 90%
Oryctolagus cuniculus [18]
  Activity: 100%
Oryctolagus cuniculus [19]
  Activity: 100%
Trichomonas vaginalis [20]
  Activity: 15 mm2
Trichomonas vaginalis [21]
  Activity: 5.75 mm2
Trichomonas vaginalis [22]
  Activity: 0.3 g
Trichomonas vaginalis [23]
  Activity: Active
Oryctolagus cuniculus [15]
  Activity: Dose-dependent effect
